# What was measured:
# 41M = assay: Cytotoxicity against human 41M cells after 96 hrs by MTT assay; format: cell-based
# Outline: (§1)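 Adherent cells grown in MEM with 10% heat-inactivated FBS, 1 mM sodium pyruvate, 4 mM L-glutamine and nonessential amino acids at 37 °C, 5% CO2. Seeded at 4 × 10^3 cells/well and preincubated 24 h. Exposed 96 h to DMSO stocks serially diluted in medium (DMSO ≤0.5%). MTT added for 4 h, formazan dissolved in DMSO, read at 550 nm (ref 690 nm). IC50 interpolated from T/C curves; ≥3 independent experiments, six cultures per concentration.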
# [1] = Cytotoxicity against human SKBR3 cells after 96 hrs by MTT assay; format: cell-based; conditions: SK-BR-3, 96 h; outline: as §1
# [2] = target: T1, Ribonucleoside-diphosphate reductase subunit M2 (Mus musculus) (UniProt P11157); assay: Effect on mouse ribonucleotide reductase R2 protein measured by tyrosyl radical concentration in aerobic condition at 3 mM, 298 K after 1005 mins
# T1 sequence (whole entry): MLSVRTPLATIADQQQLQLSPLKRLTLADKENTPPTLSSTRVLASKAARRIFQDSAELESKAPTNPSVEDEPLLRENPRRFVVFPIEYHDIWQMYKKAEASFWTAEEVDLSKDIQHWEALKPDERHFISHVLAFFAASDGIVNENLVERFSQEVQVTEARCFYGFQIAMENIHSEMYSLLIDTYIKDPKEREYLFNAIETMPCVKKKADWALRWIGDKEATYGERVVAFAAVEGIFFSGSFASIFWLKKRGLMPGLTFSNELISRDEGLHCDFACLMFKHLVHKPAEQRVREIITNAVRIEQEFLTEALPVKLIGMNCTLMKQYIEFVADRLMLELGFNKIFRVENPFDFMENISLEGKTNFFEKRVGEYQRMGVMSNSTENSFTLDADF
# Outline: (§2)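 Reconstituted purified mouse R2 diluted to 30 µM monomer in 50 mM Tris/HCl pH 7.6, 100 mM KCl. Compound added from 3 mM stock (DMSO, or water for nitrates) to a final 30–33 µM (1:1 with monomer), about 1% DMSO, plus 1 mM DTT, under air at 298 K. Samples frozen in liquid nitrogen after each incubation; tyrosyl radical quantified by X-band EPR at 40 K.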
# [3] = target: T1, Ribonucleoside-diphosphate reductase subunit M2 (Mus musculus); assay: Effect on mouse ribonucleotide reductase R2 protein measured by tyrosyl radical concentration in anaerobic condition at 3 mM, 298 K after 1 min
# Outline: (§3)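 Run in an anaerobic tent with argon-bubbled, vacuum-degassed buffer (50 mM Tris/HCl pH 7.6, 100 mM KCl) and solutions. Protein degassed and diluted to a final 30 µM R2 monomer with 30 µM compound (from 3 mM stocks), 1% DMSO and 1 mM DTT freshly prepared. Incubated at 298 K for 1, 15 and 1005 min total; tyrosyl radical measured by EPR at 77 K.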
# [4] = target: T1, Ribonucleoside-diphosphate reductase subunit M2 (Mus musculus); assay: Effect on mouse ribonucleotide reductase R2 protein measured by tyrosyl radical concentration in anaerobic condition at 3 mM, 298 K after 15 mins; outline: as §3
# [5] = target: T1, Ribonucleoside-diphosphate reductase subunit M2 (Mus musculus); assay: Effect on mouse ribonucleotide reductase R2 protein measured by tyrosyl radical concentration in anaerobic condition at 3 mM, 298 K after 1005 mins; outline: as §3
# [6] = target: T1, Ribonucleoside-diphosphate reductase subunit M2 (Mus musculus); assay: Effect on mouse ribonucleotide reductase R2 protein measured by tyrosyl radical concentration in aerobic condition at 3 mM, 298 K after 1 min; outline: as §2
# [7] = target: T1, Ribonucleoside-diphosphate reductase subunit M2 (Mus musculus); assay: Effect on mouse ribonucleotide reductase R2 protein measured by tyrosyl radical concentration in aerobic condition at 30-33 µM, 298 K after 15 mins
Activity [2] [µM],Activity [3] [µM],Activity [4] [µM],Activity [5] [µM],Activity [6] [µM],Activity [7] [µM],Structure (SMILES),IC50 (41M) [nM],IC50 [1] [nM]
,,,,,,C/C(=N\NC(=S)N1CCCC1)c1cnccn1,1.1,5
0.5,8.5,0,0,17.2,7,C/C(=N\NC(=S)N(C)C)c1ccccn1,0.22,2.7
,,,,,,C/C(=N\NC(=S)N1CCCCC1)c1cnccn1,0.41,2.2
,,,,,,C/C(=N\NC(=S)N(C)C)c1cnccn1,0.073,1.4
,,,,,,C/C(=N\NC(=S)N1CCCC1)c1ccccn1,0.36,3.1

# Source: ChEMBL document CHEMBL1142947, “Gallium(III) and iron(III) complexes of alpha-N-heterocyclic thiosemicarbazones: synthesis, characterization, cytotoxicity, and interaction with ribonucleotide reductase” (J Med Chem, 2007)
